Here are results for four molecules from PMC4431436 (Oncology Reports, 2015).

Series [1] has as its system metastatic melanoma. The following applies: intravenously twice weekly; stage IV or unresectable stage III; cited from earlier work.
For series [2] the following is noted: approximately; cited from earlier work.
In series [3] the test system is murine B16F10 melanoma. Briefly: lung metastasis in the murine B16F10 melanoma prevention model. Format: in vivo, B6D2F1 hybrid female mice. To be noted: for total tumor colony number on lung surface: Veh 90±5, mean ± SEM. In a few lines: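 6-week-old B6D2F1 females got 1.5×10⁵ B16F10 cells (cultured in DMEM/10% FBS) by i.v. tail vein. Necropsy ~2 weeks. Surface colonies counted across five lung regions; formalin-fixed frontal H&E sections for tumor area. Mean ± SEM; ANOVA/Tukey or t-test; Fisher's PLSD for area.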

Series [4] concerns human integrin αIIbβ3. Nature of the series: cell adhesion assay, HeK293 overexpressing αIIbβ3 to fibrinogen. In kind it is cell-based. To be noted: relative to αvβ3-mediated adhesion. In a few lines: (§1)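 Stably transfected HEK293 cells overexpressing a human integrin, 25×10³ cells/well, attached for 2 h at 37°C in a humidified incubator, with or without increasing concentrations of test compound. Wells were coated with vitronectin (αvβ3, αvβ5), fibrinogen (αIIbβ3) or fibronectin (α5β1). Non-attached cells were washed off. Attached cells were quantified by colorimetric hexosaminidase activity against a per-line standard curve; mean of triplicates.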

Series [5] deals with human integrin αvβ3 (Homo sapiens, UniProt P05106+P06756). Nature of the series: cell adhesion assay, HeK293-αvβ3 cells to vitronectin. Format: cell-based. In a few lines:
as §1

For series [6], the system named is human integrin α5β1. Briefly: cell adhesion assay, HeK293 overexpressing α5β1 to fibronectin. Format: cell-based. To be noted: relative to αvβ3-mediated adhesion. The method in brief: as §1
In series [7] the target is purified murine αvβ3 integrin (Mus musculus, UniProt O54890+P43406). Nature of the series: 3H-MK-0429 binding assay with purified receptor.
The subject of series [8] is B16F10-luc melanoma cells. Briefly: bioluminescent imaging of de novo lung metastasis, B16F10-luc melanoma model. In kind it is in vivo, (nu/nu) female mice. In a few lines:
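8-week-old nu/nu females got 2.5×10⁵ G418-selected luciferase-expressing B16F10 cells i.v. From day 1, saline or test compound 300 mg/kg p.o. b.i.d. for two weeks; n=10/group. Imaged on days 0, 3, 8, 11 and 15 under 2.5% isoflurane after D-luciferin 90 mg/kg i.p. Total flux (photons/s) taken in head, lung and abdomen ROIs, dorsal and ventral. Then ex vivo lung imaging and surface colony counts. Mean ± SEM.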

Series [9] is described as follows: body weight of mice injected with B16F10 melanoma. Format: in vivo, B6D2F1 hybrid female mice. To be noted: 100 and 300 mg/kg, p.o., b.i.d., over the study duration.
The conditions of series [10]: cited from earlier work.
The target of series [11] is purified human αvβ3 integrin (Homo sapiens, UniProt P05106+P06756). Briefly: 3H-MK-0429 binding assay with purified receptor.
Series [12] concerns human integrin αvβ5. Briefly: cell adhesion assay, HeK293 overexpressing αvβ5 to vitronectin. In kind it is cell-based. The following applies: relative to αvβ3-mediated adhesion. The method in brief: as §1
In series [13] the test system is osteoclastic bone resorption. The following applies: read-out: IC50, inhibition of osteoclastic bone resorption; in vitro; cited from earlier work.
The conditions of series [14]: ovariectomized monkeys; cited from earlier work.
In series [15] the target is T1, purified rat αvβ3 integrin (Rattus norvegicus, UniProt F1LZX9+Q8R2H2).
T1 sequence (F1LZX9 31-1043): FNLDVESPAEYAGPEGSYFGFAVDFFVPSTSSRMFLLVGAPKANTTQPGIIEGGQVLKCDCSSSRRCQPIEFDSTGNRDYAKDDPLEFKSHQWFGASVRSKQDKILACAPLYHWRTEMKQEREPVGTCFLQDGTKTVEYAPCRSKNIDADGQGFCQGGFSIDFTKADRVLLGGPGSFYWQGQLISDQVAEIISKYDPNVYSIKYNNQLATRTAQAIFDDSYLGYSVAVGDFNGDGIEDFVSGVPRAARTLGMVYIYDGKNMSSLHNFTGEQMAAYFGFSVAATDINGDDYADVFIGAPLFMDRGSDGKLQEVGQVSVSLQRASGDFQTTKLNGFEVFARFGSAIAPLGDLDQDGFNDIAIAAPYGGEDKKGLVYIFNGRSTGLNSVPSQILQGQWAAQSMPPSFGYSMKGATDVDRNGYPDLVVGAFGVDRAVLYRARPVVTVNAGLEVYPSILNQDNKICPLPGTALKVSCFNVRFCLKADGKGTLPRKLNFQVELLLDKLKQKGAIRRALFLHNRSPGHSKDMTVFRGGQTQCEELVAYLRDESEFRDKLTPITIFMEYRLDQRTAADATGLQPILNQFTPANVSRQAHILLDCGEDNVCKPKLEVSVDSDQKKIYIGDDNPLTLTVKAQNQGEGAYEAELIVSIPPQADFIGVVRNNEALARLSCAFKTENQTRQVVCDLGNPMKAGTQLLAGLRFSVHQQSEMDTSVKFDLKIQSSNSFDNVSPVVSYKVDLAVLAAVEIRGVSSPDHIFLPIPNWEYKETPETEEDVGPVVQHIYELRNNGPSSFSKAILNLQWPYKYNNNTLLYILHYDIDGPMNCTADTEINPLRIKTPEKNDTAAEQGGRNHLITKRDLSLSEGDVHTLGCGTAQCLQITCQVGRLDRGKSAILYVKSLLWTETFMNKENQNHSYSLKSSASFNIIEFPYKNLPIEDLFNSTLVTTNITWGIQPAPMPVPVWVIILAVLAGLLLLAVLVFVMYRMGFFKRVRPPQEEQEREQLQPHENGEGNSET
T1 sequence (Q8R2H2 26-787): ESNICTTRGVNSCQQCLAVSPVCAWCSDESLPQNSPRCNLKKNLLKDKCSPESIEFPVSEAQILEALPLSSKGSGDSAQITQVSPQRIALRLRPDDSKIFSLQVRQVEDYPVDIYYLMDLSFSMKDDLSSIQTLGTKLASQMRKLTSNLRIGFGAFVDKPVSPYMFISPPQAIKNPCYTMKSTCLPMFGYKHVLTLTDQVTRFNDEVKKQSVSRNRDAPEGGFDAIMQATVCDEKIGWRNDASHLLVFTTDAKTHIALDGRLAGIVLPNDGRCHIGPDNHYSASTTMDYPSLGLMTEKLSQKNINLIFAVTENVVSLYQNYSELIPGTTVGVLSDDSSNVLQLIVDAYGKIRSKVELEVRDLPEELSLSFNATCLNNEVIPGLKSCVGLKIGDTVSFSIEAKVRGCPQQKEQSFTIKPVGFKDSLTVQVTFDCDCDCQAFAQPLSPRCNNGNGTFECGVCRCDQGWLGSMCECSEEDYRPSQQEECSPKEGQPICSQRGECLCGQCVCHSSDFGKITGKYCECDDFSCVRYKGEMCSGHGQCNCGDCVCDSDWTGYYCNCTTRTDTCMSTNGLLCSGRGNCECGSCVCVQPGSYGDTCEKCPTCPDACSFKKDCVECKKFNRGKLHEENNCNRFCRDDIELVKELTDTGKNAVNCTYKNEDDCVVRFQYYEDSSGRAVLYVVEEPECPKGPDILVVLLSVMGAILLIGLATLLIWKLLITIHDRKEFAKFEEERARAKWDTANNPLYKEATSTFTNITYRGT
Briefly: 3H-MK-0429 binding assay with purified receptor.

The conditions of series [16]: cited from earlier work. This is another data set of the same source.
For series [17] the following is noted: ovariectomized rats; cited from earlier work.
For series [18], the system named is metastatic melanoma. The following applies: 8 mg/kg once weekly, i.v.; stage IV metastatic melanoma; cited from earlier work.
Setting [19] is: 300 mg/kg, p.o., b.i.d., day 11.

What is called half-life is how long it takes for the measured level to halve. One may read the IC50 as the concentration needed to halve the response being measured. The Kd is the free concentration of one partner at which half of the binding sites on the other are occupied at equilibrium, for simple one-to-one binding.

Entries after “also recorded” stand apart in the source; their conditions may differ. Read-outs that look alike come from different tables or passages of the source. Some results are limits rather than exact numbers.

Chain of purified human αvβ3 integrin (P05106 27-788): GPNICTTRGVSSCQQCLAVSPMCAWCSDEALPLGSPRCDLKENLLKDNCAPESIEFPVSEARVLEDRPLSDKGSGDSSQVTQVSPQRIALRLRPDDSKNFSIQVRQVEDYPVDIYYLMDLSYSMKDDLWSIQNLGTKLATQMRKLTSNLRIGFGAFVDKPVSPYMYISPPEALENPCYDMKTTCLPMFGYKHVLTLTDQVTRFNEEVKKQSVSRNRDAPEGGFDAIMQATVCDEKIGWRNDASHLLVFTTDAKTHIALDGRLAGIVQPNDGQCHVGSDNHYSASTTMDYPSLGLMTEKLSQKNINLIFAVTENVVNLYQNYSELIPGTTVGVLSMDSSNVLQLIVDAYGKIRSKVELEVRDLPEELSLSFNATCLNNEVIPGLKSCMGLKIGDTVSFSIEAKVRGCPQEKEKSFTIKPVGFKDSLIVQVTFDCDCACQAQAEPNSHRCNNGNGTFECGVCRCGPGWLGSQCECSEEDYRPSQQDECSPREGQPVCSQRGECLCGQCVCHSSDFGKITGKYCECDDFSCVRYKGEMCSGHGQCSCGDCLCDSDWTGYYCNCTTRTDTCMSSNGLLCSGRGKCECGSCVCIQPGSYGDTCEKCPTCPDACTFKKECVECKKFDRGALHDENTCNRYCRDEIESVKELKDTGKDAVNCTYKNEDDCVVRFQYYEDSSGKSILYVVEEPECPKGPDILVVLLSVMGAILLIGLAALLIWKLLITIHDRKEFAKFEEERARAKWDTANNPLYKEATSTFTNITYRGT
Chain of purified human αvβ3 integrin (P06756 31-889): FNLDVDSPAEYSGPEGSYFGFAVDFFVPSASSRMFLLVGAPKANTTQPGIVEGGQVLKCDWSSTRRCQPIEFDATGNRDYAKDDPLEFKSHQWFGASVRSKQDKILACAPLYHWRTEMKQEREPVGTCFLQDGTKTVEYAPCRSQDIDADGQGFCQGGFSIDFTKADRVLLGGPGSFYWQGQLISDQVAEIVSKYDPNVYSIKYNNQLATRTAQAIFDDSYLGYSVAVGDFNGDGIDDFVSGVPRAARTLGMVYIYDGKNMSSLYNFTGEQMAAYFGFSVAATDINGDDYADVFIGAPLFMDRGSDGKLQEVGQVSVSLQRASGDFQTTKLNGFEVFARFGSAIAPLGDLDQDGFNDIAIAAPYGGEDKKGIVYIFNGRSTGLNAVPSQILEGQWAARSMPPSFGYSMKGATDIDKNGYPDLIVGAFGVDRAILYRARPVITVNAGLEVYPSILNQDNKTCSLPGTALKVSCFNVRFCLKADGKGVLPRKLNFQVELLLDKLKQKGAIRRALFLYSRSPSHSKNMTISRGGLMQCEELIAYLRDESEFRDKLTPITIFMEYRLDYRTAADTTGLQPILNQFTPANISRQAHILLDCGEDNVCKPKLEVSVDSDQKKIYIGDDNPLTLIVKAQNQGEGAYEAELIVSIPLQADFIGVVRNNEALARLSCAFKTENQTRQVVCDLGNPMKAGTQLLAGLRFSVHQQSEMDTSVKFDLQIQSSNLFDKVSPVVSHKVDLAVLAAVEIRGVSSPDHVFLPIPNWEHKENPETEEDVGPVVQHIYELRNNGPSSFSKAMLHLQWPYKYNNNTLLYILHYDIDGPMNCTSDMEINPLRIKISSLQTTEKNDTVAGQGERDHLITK
Chain of purified human αvβ3 integrin (P06756 891-1048): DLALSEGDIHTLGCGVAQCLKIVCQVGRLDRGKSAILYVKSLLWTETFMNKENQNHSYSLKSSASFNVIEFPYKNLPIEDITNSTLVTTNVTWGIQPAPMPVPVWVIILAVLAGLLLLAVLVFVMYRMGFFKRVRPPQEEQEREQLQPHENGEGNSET
Chain of purified murine αvβ3 integrin (P43406 31-885): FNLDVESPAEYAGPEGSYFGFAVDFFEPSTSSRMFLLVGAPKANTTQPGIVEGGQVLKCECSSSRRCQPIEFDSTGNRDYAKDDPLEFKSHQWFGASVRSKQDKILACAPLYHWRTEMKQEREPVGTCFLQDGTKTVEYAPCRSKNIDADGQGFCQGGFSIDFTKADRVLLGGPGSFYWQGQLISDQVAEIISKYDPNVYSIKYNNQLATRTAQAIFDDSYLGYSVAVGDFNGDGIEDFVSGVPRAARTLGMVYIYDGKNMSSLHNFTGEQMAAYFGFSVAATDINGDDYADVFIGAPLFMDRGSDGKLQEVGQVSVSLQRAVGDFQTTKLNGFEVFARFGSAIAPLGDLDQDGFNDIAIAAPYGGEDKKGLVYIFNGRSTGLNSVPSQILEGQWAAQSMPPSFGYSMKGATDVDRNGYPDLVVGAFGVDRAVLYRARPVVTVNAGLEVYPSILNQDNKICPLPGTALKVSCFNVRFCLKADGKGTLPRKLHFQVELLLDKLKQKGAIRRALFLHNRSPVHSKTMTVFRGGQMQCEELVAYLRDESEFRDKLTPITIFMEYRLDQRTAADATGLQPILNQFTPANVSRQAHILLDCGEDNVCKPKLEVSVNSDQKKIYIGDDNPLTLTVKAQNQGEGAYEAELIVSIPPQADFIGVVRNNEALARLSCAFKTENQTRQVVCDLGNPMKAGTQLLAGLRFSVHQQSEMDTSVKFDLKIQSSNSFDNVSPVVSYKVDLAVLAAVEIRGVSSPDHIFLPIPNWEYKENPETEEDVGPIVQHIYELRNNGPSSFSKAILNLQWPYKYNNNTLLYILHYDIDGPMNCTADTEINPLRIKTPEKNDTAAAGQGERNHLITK
Chain of purified murine αvβ3 integrin (P43406 887-1044): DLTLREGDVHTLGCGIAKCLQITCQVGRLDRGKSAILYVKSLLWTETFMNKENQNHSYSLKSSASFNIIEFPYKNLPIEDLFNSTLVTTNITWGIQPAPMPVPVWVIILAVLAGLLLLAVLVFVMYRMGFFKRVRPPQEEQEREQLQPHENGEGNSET
Chain of purified murine αvβ3 integrin (O54890 26-787): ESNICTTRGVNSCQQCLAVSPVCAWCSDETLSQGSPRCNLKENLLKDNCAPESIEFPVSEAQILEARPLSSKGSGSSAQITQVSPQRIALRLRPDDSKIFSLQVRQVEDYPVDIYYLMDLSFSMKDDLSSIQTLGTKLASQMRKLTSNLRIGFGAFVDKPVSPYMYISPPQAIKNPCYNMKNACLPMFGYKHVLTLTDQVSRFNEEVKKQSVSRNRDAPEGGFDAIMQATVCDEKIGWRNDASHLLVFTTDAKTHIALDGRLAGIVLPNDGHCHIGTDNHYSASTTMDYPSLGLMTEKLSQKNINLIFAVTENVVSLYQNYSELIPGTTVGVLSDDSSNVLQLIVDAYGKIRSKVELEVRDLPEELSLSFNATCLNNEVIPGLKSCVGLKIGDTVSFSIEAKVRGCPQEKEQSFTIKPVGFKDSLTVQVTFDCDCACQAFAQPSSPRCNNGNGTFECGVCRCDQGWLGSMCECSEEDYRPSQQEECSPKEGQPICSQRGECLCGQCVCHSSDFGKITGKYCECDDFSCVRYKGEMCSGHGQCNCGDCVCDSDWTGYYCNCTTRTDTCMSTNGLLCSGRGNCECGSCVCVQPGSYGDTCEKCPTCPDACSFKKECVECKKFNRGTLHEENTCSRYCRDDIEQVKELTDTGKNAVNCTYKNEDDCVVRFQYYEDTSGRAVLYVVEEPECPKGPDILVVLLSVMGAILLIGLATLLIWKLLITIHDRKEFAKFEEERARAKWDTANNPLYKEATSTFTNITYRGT
Chain of human integrin αvβ3 (P06756 891-1048): as the sequence (P06756 891-1048) above
Chain of human integrin αvβ3 (P05106 27-788): as the sequence (P05106 27-788) above
Chain of human integrin αvβ3 (P06756 31-889): as the sequence (P06756 31-889) above

As for Cilengitide [reference compound], in [1], the “clinical efficacy as single-agent therapy for advanced melanoma” value was “minimal clinical efficacy”. Further, in [2], the half-life is 2 to 4 h.
For the molecule `O=P1(N(CCCl)CCCl)NCCCO1` (stereo not drawn) [Cyclophosphamide, cyclophosphamide, reference compound], the “reduction of tumor colony number vs vehicle” value in series [3] (300 mg/kg, i.p., q.d.) is 99%.
Take `COc1ccc([C@H](CC(=O)O)N2CCN(CCCc3ccc4c(n3)NCCC4)C2=O)cn1` [MK-0429, 3(S)-(6-methoxypyridin-3-yl)-3-[2-oxo-3-[3-(5,6,7,8-tetrahydro-[1,8]-naphthyridin-2-yl)propyl]imidazolidin-1-yl] propionic acid]: the “fold less active in blocking adhesion mediated by αIIbβ3 to fibrinogen” value in [4] is > 1,000 fold. In addition, the IC50 in series [5] is 0.58 ± 0.3 nM; in [13], 12.2 ± 4.5 nM. In addition, the “fold less active in blocking adhesion mediated by α5β1 to fibronectin” value in series [6] is > 1,000 fold. The Kd in series [7] was found to be 0.56 ± 0.07 nM; in series [11], 0.33 ± 0.04 nM; in series [15] it was 1.23 ± 0.11 nM. Also, the “reduction of visible metastatic colonies counted on the ex vivo lung surface” value in series [8] (300 mg/kg twice daily for two weeks, p<0.05 vs. Veh) came to 32%. Further, the “decrease of metastasis in the lungs, ex vivo bioluminescence, vs vehicle” value in series [8] (300 mg/kg, p.o., b.i.d.) is listed as ~ 40%. Moreover, in series [8] (300 mg/kg, p.o., b.i.d., Veh 118.1±27.1, not statistically significant), the “ex vivo lung tumor burden (bioluminescence)” value is 69.9±5.9 ×10^5 photons/sec. For the same molecule, the “reduction of melanoma burden in the ventral lung (bioluminescence) vs vehicle” value in series [8] (300 mg/kg, p.o., b.i.d., day 8) was found to be 38%; in [8] (setting [19]) it was 37%. Further, the “reduction of tumor metastases in the dorsal lung (bioluminescence) vs vehicle” value in [8] (300 mg/kg, p.o., b.i.d., day 8) is on record as 15%; in [8] (setting [19]), 54%; in series [8] (300 mg/kg, p.o., b.i.d., day 15, p=0.0561 vs. Veh), 38%. Also, the “effect on body weight” value in series [9] is recorded as “no significant weight loss”. Moreover, in [10] (200 and 1,600 mg orally, twice daily for four weeks), the “bone resorption marker urinary N-telopeptide” value is “significantly decreased”. Besides, the tolerability entry in [10] (up to 1,600 mg twice daily for four weeks) was “well tolerated at this high dose; also recorded: well tolerated and without serious adverse events”; in series [16] (postmenopausal women with osteoporosis), “well tolerated and without serious adverse events”. For the same molecule, the “fold less potent in blocking adhesion of HeK293-αvβ5 to vitronectin” value in series [12] is on record as ~ 100 fold. Moreover, the “reduction of tumor colony number vs vehicle” value in series [3] (100 mg/kg, p.o., b.i.d.) amounted to 64%; in series [3] (300 mg/kg, p.o., b.i.d.), 57%. In addition, the “total tumor colony number on lung surface” value in series [3] (100 mg/kg, p.o., b.i.d.) was 33±6; in series [3] (300 mg/kg, p.o., b.i.d.), 39±9. In addition, in series [3] (300 mg/kg, b.i.d., Veh 11.1±0.4, n=5/group), the “total tumor area in lung sections (H&E)” value is reported as 5.0±0.7 mm^2. The “reduction of melanoma colonies in all lung regions” value in series [3] (100 and 300 mg/kg, p.o., b.i.d., five lung regions) is listed as 53–68%. The bone mass result in series [14] and in [17] was “increases bone mass” throughout. Further, the bone turnover entry in [14] and in series [17] was “significantly reduces bone turnover” in each case. Moreover, the “bone mineral density at the spine and hip compared to placebo” value in [16] (100 or 400 mg once daily, or 200 mg twice daily for 12 months) is reported as “significant increase”.

B1: etaracizumab: monoclonal antibody against αvβ3 (antibody, chains of the INN, looked up, V domains shown)
VH: QVQLVESGGGVVQPGRSLRLSCAASGFTFSSYDMSWVRQAPGKGLEWVAKVSSGGGSTYYLDTVQGRFTISRDNSKNTLYLQMNSLRAEDTAVYYCARHLHGSFASWGQGTTVTVSS
VL: EIVLTQSPATLSLSPGERATLSCQASQSISNFLHWYQQRPGQAPRLLIRYRSQSISGIPARFSGSGSGTDFTLTISSLEPEDFAVYYCQQSGSWPLTFGGGTKVEIK
In the case of B1, the “median survival rate, alone vs in combination with dacarbazine” value in series [18] is recorded as “not different”. Also, the half-life result in series [2] is “a few days”.
